According to ChEMBL document CHEMBL1811814, “Synthesis and evaluation of indole, pyrazole, chromone and pyrimidine based conjugates for tumor growth inhibitory activities--development of highly efficacious cytotoxic agents” (Eur J Med Chem, 2010):

Tests used:
Type in all cases: functional
Design in all cases: scale not given: the % may be the effect or the level left
[1] = tested on: CCRF-CEM; assay: Growth inhibition of human CCRF-CEM cells assessed tumor cell growth at 10^-5 M
Outline: (§1)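 NCI 60-human-tumor-cell-line panel screen. Each compound was tested at a single concentration of 10^-5 M, and percent growth of tumor cells was recorded for each cell line. Growth inhibition was expressed from these percent-growth values.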

[2] = tested on: HL-60(TB); assay: Growth inhibition of human HL-60(TB) cells assessed tumor cell growth at 10^-5 M
Outline: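 HL-60(TB), part of the 60-line panel, tested at a single concentration of 10^-5 M. The read-out is percent tumor cell growth relative to untreated growth.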

[3] = tested on: K562; assay: Growth inhibition of human K562 cells assessed tumor cell growth at 10^-5 M; outline: as §1
[4] = tested on: MOLT-4; assay: Growth inhibition of human MOLT4 cells assessed tumor cell growth at 10^-5 M; outline: as §1
[5] = Growth inhibition of human […] cells assessed tumor cell growth at 10^-5 M; outline: as §1
[6] = tested on: A549; assay: Growth inhibition of human A549 cells assessed tumor cell growth at 10^-5 M; outline: as §1
[7] = tested on: EKVX; assay: Growth inhibition of human EKVX cells assessed tumor cell growth at 10^-5 M; outline: as §1
[8] = tested on: HOP-62; assay: Growth inhibition of human HOP62 cells assessed tumor cell growth at 10^-5 M; outline: as §1
[9] = tested on: HOP-92; assay: Growth inhibition of human HOP92 cells assessed tumor cell growth at 10^-5 M; outline: as §1
[10] = tested on: NCI-H226; assay: Growth inhibition of human NCI-H226 cells assessed tumor cell growth at 10^-5 M; outline: as §1
[11] = tested on: NCI-H23; assay: Growth inhibition of human NCI-H23 cells assessed tumor cell growth at 10^-5 M; outline: as §1
[12] = tested on: NCI-H322M; assay: Growth inhibition of human NCI-H322M cells assessed tumor cell growth at 10^-5 M; outline: as §1
[13] = tested on: NCI-H460; assay: Growth inhibition of human NCI-H460 cells assessed tumor cell growth at 10^-5 M; outline: as §1
[14] = tested on: COLO 205; assay: Growth inhibition of human COLO205 cells assessed tumor cell growth at 10^-5 M; outline: as §1
[15] = tested on: HCC 2998; assay: Growth inhibition of human HCC2998 cells assessed tumor cell growth at 10^-5 M; outline: as §1
[16] = tested on: HCT-116; assay: Growth inhibition of human HCT116 cells assessed tumor cell growth at 10^-5 M; outline: as §1
[17] = tested on: HCT-15; assay: Growth inhibition of human HCT15 cells assessed tumor cell growth at 10^-5 M; outline: as §1
[18] = tested on: HT-29; assay: Growth inhibition of human HT-29 cells assessed tumor cell growth at 10^-5 M; outline: as §1
[19] = tested on: KM12; assay: Growth inhibition of human KM12 cells assessed tumor cell growth at 10^-5 M; outline: as §1
[20] = tested on: SF-268; assay: Growth inhibition of human SF268 cells assessed tumor cell growth at 10^-5 M; outline: as §1
[21] = tested on: SF-295; assay: Growth inhibition of human SF295 cells assessed tumor cell growth at 10^-5 M; outline: as §1
[22] = tested on: SF-539; assay: Growth inhibition of human SF539 cells assessed tumor cell growth at 10^-5 M; outline: as §1
[23] = tested on: SNB-19; assay: Growth inhibition of human SNB19 cells assessed tumor cell growth at 10^-5 M
Outline: (§2)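 Single-dose screen at 10^-5 M across the 60 human tumor cell line panel, run to NCI standards. The value is the percent growth of each cell line in the presence of compound. Compounds active at this dose moved on to five-concentration testing (10^-4 to 10^-8 M).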

[24] = tested on: SNB-75; assay: Growth inhibition of human SNB75 cells assessed tumor cell growth at 10^-5 M; outline: as §2
[25] = tested on: U-251; assay: Growth inhibition of human U251 cells assessed tumor cell growth at 10^-5 M; outline: as §2
[26] = tested on: LOX IMVI; assay: Growth inhibition of human LOXIMVI cells assessed tumor cell growth at 10^-5 M; outline: as §1
[27] = tested on: Malme-3M; assay: Growth inhibition of human MALME-3M cells assessed tumor cell growth at 10^-5 M; outline: as §1
[28] = tested on: M14; assay: Growth inhibition of human M14 cells assessed tumor cell growth at 10^-5 M; outline: as §1
[29] = tested on: MDA-MB-435; assay: Growth inhibition of human MDA-MB-435 cells assessed tumor cell growth at 10^-5 M; outline: as §1
[30] = tested on: SK-MEL-2; assay: Growth inhibition of human SK-MEL-2 cells assessed tumor cell growth at 10^-5 M; outline: as §1
[31] = tested on: SK-MEL-5; assay: Growth inhibition of human SK-MEL-5 cells assessed tumor cell growth at 10^-5 M; outline: as §1
[32] = tested on: UACC-257; assay: Growth inhibition of human UACC257 cells assessed tumor cell growth at 10^-5 M; outline: as §2
[33] = tested on: UACC-62; assay: Growth inhibition of human UACC62 cells assessed tumor cell growth at 10^-5 M; outline: as §2
[34] = tested on: OVCAR-3; assay: Growth inhibition of human OVCAR3 cells assessed tumor cell growth at 10^-5 M; outline: as §1
[35] = tested on: OVCAR-4; assay: Growth inhibition of human OVCAR4 cells assessed tumor cell growth at 10^-5 M; outline: as §1
[36] = tested on: OVCAR-5; assay: Growth inhibition of human OVCAR5 cells assessed tumor cell growth at 10^-5 M; outline: as §1
[37] = tested on: OVCAR-8; assay: Growth inhibition of human OVCAR8 cells assessed tumor cell growth at 10^-5 M; outline: as §1
[38] = tested on: NCI/ADR-RES; assay: Growth inhibition of human NCI/ADR-RES cells assessed tumor cell growth at 10^-5 M; outline: as §1
[39] = tested on: SK-OV-3; assay: Growth inhibition of human SKOV3 cells assessed tumor cell growth at 10^-5 M; outline: as §1
[40] = tested on: 786-0; assay: Growth inhibition of human 786-0 cells assessed tumor cell growth at 10^-5 M; outline: as §1
[41] = tested on: A498; assay: Growth inhibition of human A498 cells assessed tumor cell growth at 10^-5 M; outline: as §1
[42] = tested on: ACHN; assay: Growth inhibition of human ACHN cells assessed tumor cell growth at 10^-5 M; outline: as §1
[43] = tested on: CAKI-1; assay: Growth inhibition of human Caki1 cells assessed tumor cell growth at 10^-5 M; outline: as §1
[44] = tested on: RXF 393; assay: Growth inhibition of human RXF393 cells assessed tumor cell growth at 10^-5 M; outline: as §1
[45] = tested on: SN12C; assay: Growth inhibition of human SN12C cells assessed tumor cell growth at 10^-5 M; outline: as §1
[46] = tested on: UO-31; assay: Growth inhibition of human UO31 cells assessed tumor cell growth at 10^-5 M; outline: as §2
[47] = tested on: DU-145; assay: Growth inhibition of human DU145 cells assessed tumor cell growth at 10^-5 M; outline: as §1
[48] = tested on: MCF7; assay: Growth inhibition of human MCF7 cells assessed tumor cell growth at 10^-5 M; outline: as §1
[49] = tested on: MDA-MB-231; assay: Growth inhibition of human MDA-MB-231 cells assessed tumor cell growth at 10^-5 M; outline: as §1
[50] = tested on: BT-549; assay: Growth inhibition of human BT549 cells assessed tumor cell growth at 10^-5 M; outline: as §1
[51] = tested on: T47D; assay: Growth inhibition of human T47D cells assessed tumor cell growth at 10^-5 M; outline: as §2
[52] = tested on: MDA-MB-468; assay: Growth inhibition of human MDA-MB-468 cells assessed tumor cell growth at 10^-5 M; outline: as §1

For `CC1=NN(c2cccc(Cl)c2)C(=O)/C1=C\c1c[nH]c2ccccc12`, the Activity [1] was 142.91%, the Activity [2] was 124.41% and the Activity [3] was 128.85%. It also gave an Activity [4] of 159.76%, an Activity [5] of 103.27% and an Activity [6] of 109.06%. The Activity [7] was 79.28%, the Activity [8] was 83.26% and the Activity [9] was 72.8%. It also gave an Activity [10] of 76.77%, an Activity [11] of 117.91% and an Activity [12] of 106.34%. It also gave an Activity [13] of 109.9%, an Activity [14] of 122.84% and an Activity [15] of 88.48%. It also gave an Activity [16] of 101.89%, an Activity [17] of 103.61% and an Activity [18] of 114.3%. For the same molecule, the Activity [19] was 106.96%, the Activity [20] was 107.91% and the Activity [21] was 116.2%. It also gave an Activity [22] of 100.44%, an Activity [23] of 111.33% and an Activity [24] of 91.42%. It also gave an Activity [25] of 103.49%, an Activity [26] of 99.88% and an Activity [27] of 114.52%. The Activity [28] was 99.91%, the Activity [29] was 108.89% and the Activity [30] was 120.43%. It also gave an Activity [31] of 102.28%, an Activity [32] of 122.98% and an Activity [33] of 83.26%. It also gave an Activity [34] of 105.19%, an Activity [35] of 104.32% and an Activity [36] of 98.5%. The Activity [37] was 107.69%, the Activity [38] was 101.48% and the Activity [39] was 99.61%. For the same molecule, the Activity [40] was 98.46%, the Activity [41] was 100.75% and the Activity [42] was 84.34%. The Activity [43] was 155.88%, the Activity [44] was 99.54% and the Activity [45] was 200.78%. The Activity [46] was 88.75%, the Activity [47] was 121.25% and the Activity [48] was 76.22%. The Activity [49] was 72.74%, the Activity [50] was 117.3% and the Activity [51] was 83.89%. The Activity [52] was 104.9%.
